Consider 2 compounds from ChEMBL document CHEMBL1142209, “Inhibition of Plasmodium falciparum choline kinase by hexadecyltrimethylammonium bromide: a possible antimalarial mechanism” (Antimicrob Agents Chemother, 2007).

In experiment [1] the test system is Plasmodium falciparum. Description: Inhibition of Plasmodium falciparum NF54 trophozoite at 10 uM. It is filed as functional, organism-based. In outline: (§1)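 Sorbitol-synchronized NF-54 at 0.5% ring parasitemia, 1% hematocrit. Rings (0 h), trophozoites (24 h) or schizonts (36 h) exposed 8 h in CRPMI, then washed out. [3H]hypoxanthine (0.7 μCi/well) added at 24, 48 or 60 h respectively; harvest at 72 h and scintillation count. Read against stage-matched DMSO control; three experiments in triplicate.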

For experiment [2], the system named is Plasmodium falciparum. Description: Inhibition of phosphatidylcholine biosynthesis in Plasmodium falciparum NF54 as [methlyl-14C]choline uptake. In kind it is functional, organism-based. In outline: (§2)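 NF-54 culture (15% parasitemia, 5% hematocrit) treated 1 h at 37°C (90% N2, 5% CO2) and washed. Labelled 4 h with 40 μM [methyl-14C]choline (5.6 mCi/mmol). Cells lysed in 5% TCA with freeze-thaw; phosphatidylcholine counted in pellet. Ether-extracted supernatant split on Dowex-50W: phosphocholine unbound, free choline eluted with 1 N HCl. Compared with DMSO control.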

For experiment [3], the system named is Plasmodium falciparum. Description: Inhibition of Plasmodium falciparum choline kinase at 100 uM. In outline: (§3)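 Purified recombinant PfCK (5 μg; Ni-NTA affinity plus gel filtration) incubated at 37°C for 45 min in 100 mM Tris-Cl pH 8.8, 5 mM ATP, 6 mM MgCl2, 250 μM [methyl-14C]choline (5.6 mCi/mmol). Stopped with Dowex-50W slurry; [14C]phosphocholine in supernatant counted by scintillation. DMSO control = 100%. Three experiments in triplicate.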

For experiment [4], the system named is Plasmodium falciparum. Description: Inhibition of Plasmodium falciparum NF54 as [3H]hypoxanthine uptake at 20 uM. It is filed as functional, organism-based. In outline: (§4)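 Asynchronous P. falciparum NF-54 in human B+ erythrocytes (1% hematocrit, 0.5–0.7% parasitemia) exposed to compound (DMSO stock diluted in RPMI) for 48 h. Then washed and pulsed 48 h with [3H]hypoxanthine 0.7 μCi/well. Harvested on glass-fibre filters and counted by scintillation. % inhibition vs DMSO control; three experiments in triplicate.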

The test system of experiment [5] is Plasmodium yoelii. Description: Antimalarial activity at day 4 against intravenously inoculated Plasmodium yoelii N67 in Swiss mice (Mus musculus) at 20 mg/kg intraperitoneal dose. It is filed as functional, organism-based. The arrangement: dose 20 mg/kg. Particulars: N-67. In outline:
(§5)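 P. yoelii N-67 in Swiss mice (22 ± 2 g, five per group), 1 × 10^4 parasitized RBC i.v. on day 0. Aqueous suspension given i.p. (0.20 ml) from 6 h post-inoculation, days 0–3. Day-4 parasitemia from Giemsa smears; % suppression = [(C − T)/C] × 100 on group means vs vehicle.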

Experiment [6] deals with Plasmodium yoelii. Description: Antimalarial activity against intravenously inoculated Plasmodium yoelii N67 in Swiss mice (Mus musculus) at 5 mg/kg intraperitoneal dose on day 4. In kind it is functional, organism-based. Also noted: dose 5 mg/kg. To be noted: N-67. In outline:
as §5

For experiment [7], the system named is Plasmodium falciparum. Description: Growth inhibition of schizont Plasmodium falciparum NF54 at 10 uM. In kind it is functional, organism-based. In outline: as §1
In experiment [8] the test system is Plasmodium yoelii. Description: Antimalarial activity against intraperitoneal inoculated Plasmodium yoelii N67 in Swiss mice (Mus musculus) at 20 mg/kg intraperitoneal dose on day 4. In kind it is functional, organism-based. The arrangement: dose 20 mg/kg. To be noted: N-67. In outline:
(§6)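 P. yoelii N-67 in Swiss mice (22 ± 2 g, five per group), 1 × 10^5 parasitized RBC i.p. on day 0. Aqueous suspension given i.p. (0.20 ml) from 6 h post-inoculation, days 0–3. Day-4 parasitemia from Giemsa smears; % suppression = [(C − T)/C] × 100 on group means vs vehicle.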

Experiment [9] deals with Plasmodium falciparum. The experiment can be described thus: Inhibition of choline kinase in Plasmodium falciparum NF54 assessed as incorporation of [methlyl-14C]choline into phosphocholine at 10 uM. In outline:
as §2

The test system of experiment [10] is Plasmodium yoelii. Description: Antimalarial activity against intravenously inoculated Plasmodium yoelii N67 in Swiss mice (Mus musculus) at 10 mg/kg intraperitoneal dose on day 4. In kind it is functional, organism-based. Also noted: dose 10 mg/kg. To be noted: N-67. In outline:
as §5

The subject of experiment [11] is Plasmodium falciparum. Description: Inhibition of Plasmodium falciparum choline kinase at 50 uM in presence of 100 uM ATP.
The test system of experiment [12] is Plasmodium yoelii. The experiment can be described thus: Antimalarial activity against intraperitoneal inoculated Plasmodium yoelii N67 in Swiss mice (Mus musculus) at 10 mg/kg intraperitoneal dose on day 4. Particulars: N-67. Also noted: dose 10 mg/kg. In kind it is functional, organism-based. In outline:
as §6

For experiment [13], the system named is Plasmodium falciparum. Description: Inhibition of Plasmodium falciparum NF54 ring stage at 30 uM. In kind it is functional, organism-based. In outline:
as §1

Experiment [14] deals with Plasmodium falciparum. The experiment can be described thus: Inhibition of phosphocholine biosynthesis in Plasmodium falciparum NF54 as intracellular free choline at 10 uM. In kind it is functional, organism-based. In outline:
as §2

Experiment [15] relates to Plasmodium falciparum. Description: Inhibition of Plasmodium falciparum choline kinase. In outline:
as §3

Experiment [16] concerns Plasmodium yoelii. Description: Antimalarial activity against intraperitoneal inoculated Plasmodium yoelii N67 in Swiss mice (Mus musculus) at 5 mg/kg intraperitoneal dose on day 4. It is filed as functional, organism-based. Also noted: dose 5 mg/kg. Particulars: N-67. In outline: as §6
Experiment [17] has as its system Plasmodium falciparum. Description: Inhibition of Plasmodium falciparum NF54 as [3H]hypoxanthine uptake at 10 uM. It is filed as functional, organism-based. In outline: as §4
The test system of experiment [18] is Plasmodium falciparum. The experiment can be described thus: Inhibition of Plasmodium falciparum choline kinase at 150 uM in presence of 100 uM ATP.
The subject of experiment [19] is Plasmodium falciparum. Description: Inhibition of Plasmodium falciparum choline kinase at 50 uM in presence of 250 uM ATP.
Experiment [20] deals with Plasmodium falciparum. The experiment can be described thus: Inhibition of Plasmodium falciparum choline kinase at 150 uM in presence of 250 uM ATP.

What is called inhibition is the percentage by which the read-out fell short of the control.

For the compound hexadecyltrimethylammonium bromide, the inhibition in the experiment on Plasmodium falciparum [1] came out at 62%; with Plasmodium falciparum [3], 60%; in the experiment with Plasmodium falciparum [4] it was 81%; in the experiment with Plasmodium falciparum [7], 51%; in the experiment on Plasmodium falciparum [9], 57%; with Plasmodium falciparum [11], 60%. In addition, the inhibition in the experiment with Plasmodium falciparum [13] turned out to be 33.3%; in the experiment on Plasmodium falciparum [14] it was 42%; in the experiment on Plasmodium falciparum [17] it was 62%. The Activity entry in the experiment on Plasmodium falciparum [2] is “Dose-dependent effect”; in the experiment with Plasmodium yoelii [5] it was 83.7%; in the experiment with Plasmodium yoelii [6], 48.7%; in the experiment on Plasmodium yoelii [8] it was 77.2%; in the experiment on Plasmodium yoelii [10] it was 64.2%; in the experiment on Plasmodium yoelii [12], 52.4%. In addition, the Activity result in the experiment on Plasmodium falciparum [15] is “Dose-dependent effect”; in the experiment on Plasmodium yoelii [16], 36.8%.
`C[N+]1(C)CCOC(O)(c2ccc(-c3ccc(C4(O)C[N+](C)(C)CCO4)cc3)cc2)C1` (stereo unspecified): the inhibition in the experiment on Plasmodium falciparum [18] is 18%; with Plasmodium falciparum [11], 16%; with Plasmodium falciparum [19], 16%; with Plasmodium falciparum [20] it was 18%.
